Test results reported in ChEMBL document CHEMBL4251703, “Linker Variation and Structure-Activity Relationship Analyses of Carboxylic Acid-based Small Molecule STAT3 Inhibitors” (ACS Med Chem Lett, 2018).
≈ marks a conversion by molar mass, not a printed value. Calls of active or inactive are those of the source. The rule behind the calls is not given here.

Key:
[1] = Half life in mouse liver microsomes; assay type: ADME, microsome
[2] = Solubility of the compound in simulated intestinal fluid at pH 6.8; assay type: physicochemical
How it was run: (§1)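 Aqueous solubility was determined in pH 7.4 PBS and in pH 6.8 buffered simulated intestinal fluid, reported in μg/mL.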

[3] = Solubility of the compound in PBS at pH 7.4; assay type: physicochemical; how it was run: as §1
[4] = Half life in human liver microsomes; assay type: ADME, microsome
[5] = Apparent permeability of the compound from apical to basolateral side in human Caco2 cells; assay type: ADME, cell-based; details: Caco-2
MDA-MB-231 [6] = assay: Anticlonogenic activity against human MDA-MB-231 cells up to 3 uM after 4 hrs by crystal violet staining based assay; assay type: functional, cell-based
How it was run: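 Single-cell cultures of MDA-MB-231 cells were treated once and cultured until large colonies were visible. Colonies were then stained with crystal violet, counted and plotted.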

MDA-MB-468 = assay: Cytotoxicity against human MDA-MB-468 cells harboring active STAT3 assessed as decrease in cell viability up to 10 uM after 72 hrs by CyQuant dye based assay; assay type: functional
How it was run: (§2)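 Cells were grown in 96-well format and treated once with 0–10 μM compound for 72 h. Viable cells were quantified by CyQuant proliferation assay and plotted as % viability against concentration. Data are mean ± SD of three independent determinations.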

MDA-MB-231 [7] = assay: Cytotoxicity against human MDA-MB-231 cells harboring active STAT3 assessed as decrease in cell viability up to 10 uM after 72 hrs by CyQuant dye based assay; assay type: functional; how it was run: as §2
[8] = target: Mitogen-activated protein kinase; ERK1/ERK2 (Homo sapiens) (UniProt P27361+P28482); assay: Inhibition of ERK1/2 phosphorylation in human MDA-MB-231 cells at 5 uM after 24 hrs by immunoblot analysis; assay type: cell-based
Mitogen-activated protein kinase; ERK1/ERK2 (Homo sapiens), sequence (P27361 whole entry, looked up): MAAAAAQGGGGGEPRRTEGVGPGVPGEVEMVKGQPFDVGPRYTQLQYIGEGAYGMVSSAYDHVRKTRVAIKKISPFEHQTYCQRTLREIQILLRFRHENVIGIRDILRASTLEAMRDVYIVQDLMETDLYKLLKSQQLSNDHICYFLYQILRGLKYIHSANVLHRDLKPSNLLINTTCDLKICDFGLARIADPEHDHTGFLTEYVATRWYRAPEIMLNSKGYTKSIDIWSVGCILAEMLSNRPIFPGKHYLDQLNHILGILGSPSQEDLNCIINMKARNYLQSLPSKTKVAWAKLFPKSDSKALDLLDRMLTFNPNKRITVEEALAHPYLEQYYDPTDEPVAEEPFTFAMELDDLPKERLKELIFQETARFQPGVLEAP
Mitogen-activated protein kinase; ERK1/ERK2 (Homo sapiens), sequence (P28482 whole entry, looked up): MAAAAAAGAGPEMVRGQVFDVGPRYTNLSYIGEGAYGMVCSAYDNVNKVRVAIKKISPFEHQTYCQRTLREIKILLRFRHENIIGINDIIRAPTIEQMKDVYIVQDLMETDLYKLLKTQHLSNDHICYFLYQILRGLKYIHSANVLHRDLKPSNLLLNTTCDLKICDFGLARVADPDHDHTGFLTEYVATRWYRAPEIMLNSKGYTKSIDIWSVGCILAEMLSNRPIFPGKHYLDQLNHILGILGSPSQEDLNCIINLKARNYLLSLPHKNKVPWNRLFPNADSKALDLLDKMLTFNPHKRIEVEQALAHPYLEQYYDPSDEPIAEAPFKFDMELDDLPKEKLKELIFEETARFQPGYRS

[9] = target: Proto-oncogene tyrosine-protein kinase Src (Homo sapiens) (UniProt P12931); assay: Inhibition of SRC phosphorylation in human MDA-MB-231 cells at 5 uM after 24 hrs by immunoblot analysis; assay type: cell-based
Proto-oncogene tyrosine-protein kinase Src (Homo sapiens), sequence (P12931 2-536 limits assumed): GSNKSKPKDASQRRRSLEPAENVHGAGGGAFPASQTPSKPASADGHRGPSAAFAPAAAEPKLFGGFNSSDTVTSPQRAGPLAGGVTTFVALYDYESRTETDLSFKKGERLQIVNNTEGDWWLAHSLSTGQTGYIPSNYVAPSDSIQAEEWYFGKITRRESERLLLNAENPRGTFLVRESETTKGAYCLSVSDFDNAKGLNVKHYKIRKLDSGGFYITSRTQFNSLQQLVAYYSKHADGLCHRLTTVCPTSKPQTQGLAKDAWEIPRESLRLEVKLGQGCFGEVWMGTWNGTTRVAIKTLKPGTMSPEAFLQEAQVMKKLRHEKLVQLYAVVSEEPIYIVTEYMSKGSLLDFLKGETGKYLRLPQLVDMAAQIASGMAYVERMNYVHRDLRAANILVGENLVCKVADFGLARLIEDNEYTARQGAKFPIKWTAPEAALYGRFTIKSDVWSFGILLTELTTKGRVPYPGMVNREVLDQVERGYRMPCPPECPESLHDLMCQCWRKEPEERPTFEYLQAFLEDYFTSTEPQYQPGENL

[10] = target: Signal transducer and activator of transcription 3 (Homo sapiens) (UniProt P40763); assay: Inhibition of STAT3 in human MDA-MB-231 cells assessed as reduction in p-STAT3(Y705) level at 10 uM after 1 hr by immunoblot analysis; assay type: cell-based
Signal transducer and activator of transcription 3 (Homo sapiens), sequence (P40763 whole entry): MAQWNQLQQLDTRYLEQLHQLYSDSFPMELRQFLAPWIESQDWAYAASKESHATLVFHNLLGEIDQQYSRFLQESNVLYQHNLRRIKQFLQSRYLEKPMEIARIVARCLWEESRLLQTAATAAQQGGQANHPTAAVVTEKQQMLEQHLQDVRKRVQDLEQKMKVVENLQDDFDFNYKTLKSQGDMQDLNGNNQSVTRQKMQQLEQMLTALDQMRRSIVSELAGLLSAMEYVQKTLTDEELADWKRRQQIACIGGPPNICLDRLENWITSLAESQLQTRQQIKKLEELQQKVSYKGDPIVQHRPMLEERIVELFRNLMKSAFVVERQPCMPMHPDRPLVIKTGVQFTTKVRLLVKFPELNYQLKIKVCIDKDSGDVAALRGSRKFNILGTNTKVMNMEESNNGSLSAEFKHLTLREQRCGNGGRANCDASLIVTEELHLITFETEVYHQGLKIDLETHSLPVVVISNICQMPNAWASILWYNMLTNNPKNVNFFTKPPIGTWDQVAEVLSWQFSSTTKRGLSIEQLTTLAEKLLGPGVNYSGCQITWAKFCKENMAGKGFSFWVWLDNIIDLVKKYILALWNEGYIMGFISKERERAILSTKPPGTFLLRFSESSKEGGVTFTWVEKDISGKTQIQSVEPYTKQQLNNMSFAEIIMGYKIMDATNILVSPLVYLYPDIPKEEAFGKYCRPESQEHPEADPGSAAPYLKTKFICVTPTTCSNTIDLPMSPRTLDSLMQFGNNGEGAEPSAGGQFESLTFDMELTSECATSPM

[11] = target: Signal transducer and activator of transcription 3 (Homo sapiens) (UniProt P40763); assay: Inhibition of STAT3 DNA binding activity in human MDA-MB-468 nuclear extract at 5 uM after 24 hrs by electrophoretic mobility shift assay
How it was run: (§3)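 MDA-MB-468 cells received 5 μM compound for 3 or 24 h. STAT3 DNA-binding in nuclear extracts of equal total protein was then analysed by EMSA.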

[12] = target: Tyrosine-protein kinase JAK2 (Homo sapiens) (UniProt O60674); assay: Inhibition of JAK2 phosphorylation in human MDA-MB-231 cells at 5 uM after 24 hrs by immunoblot analysis; assay type: cell-based
Tyrosine-protein kinase JAK2 (Homo sapiens), sequence (O60674 whole entry): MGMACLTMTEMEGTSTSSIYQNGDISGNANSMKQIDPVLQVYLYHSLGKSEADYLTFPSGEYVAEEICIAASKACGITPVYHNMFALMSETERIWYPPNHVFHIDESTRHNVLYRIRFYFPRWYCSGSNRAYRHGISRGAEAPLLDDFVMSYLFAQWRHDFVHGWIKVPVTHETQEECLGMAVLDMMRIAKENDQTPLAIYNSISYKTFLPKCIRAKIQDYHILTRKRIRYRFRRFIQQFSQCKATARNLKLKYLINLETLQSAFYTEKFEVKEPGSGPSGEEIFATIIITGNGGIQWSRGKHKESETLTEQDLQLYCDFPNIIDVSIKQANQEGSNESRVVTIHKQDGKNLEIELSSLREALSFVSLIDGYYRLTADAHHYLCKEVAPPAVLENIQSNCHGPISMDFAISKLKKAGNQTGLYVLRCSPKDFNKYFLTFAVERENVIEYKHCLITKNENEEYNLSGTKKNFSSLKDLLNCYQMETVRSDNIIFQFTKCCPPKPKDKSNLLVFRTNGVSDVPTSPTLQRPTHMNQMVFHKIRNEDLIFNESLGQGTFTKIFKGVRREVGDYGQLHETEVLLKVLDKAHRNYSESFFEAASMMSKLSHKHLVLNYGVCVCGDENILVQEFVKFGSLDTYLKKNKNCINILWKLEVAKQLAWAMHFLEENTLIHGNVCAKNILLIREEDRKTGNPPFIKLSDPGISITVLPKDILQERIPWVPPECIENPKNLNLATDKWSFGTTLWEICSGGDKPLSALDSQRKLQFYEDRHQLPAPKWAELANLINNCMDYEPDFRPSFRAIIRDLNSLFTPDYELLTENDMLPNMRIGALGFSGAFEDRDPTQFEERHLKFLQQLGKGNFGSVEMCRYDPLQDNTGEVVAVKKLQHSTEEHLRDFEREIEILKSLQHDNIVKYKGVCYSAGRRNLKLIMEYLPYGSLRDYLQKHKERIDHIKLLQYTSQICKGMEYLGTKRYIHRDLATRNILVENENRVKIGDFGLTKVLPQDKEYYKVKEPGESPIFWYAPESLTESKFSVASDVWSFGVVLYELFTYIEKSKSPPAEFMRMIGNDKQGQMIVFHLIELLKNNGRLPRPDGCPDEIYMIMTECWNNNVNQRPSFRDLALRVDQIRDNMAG

MCF7 = assay: Cytotoxicity against human MCF7 cells assessed as decrease in cell viability up to 10 uM after 72 hrs by CyQuant dye based assay; assay type: functional; how it was run: as §2
MDA-MB-231 [13] = assay: Antimigratory activity against human MDA-MB-231 cells at 8 uM after 22 to […] hrs by inverted fluorescence microscope; assay type: functional, cell-based
How it was run: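 Confluent MDA-MB-231 cultures were wounded and treated once with or without 8 μM compound. Migration into the denuded area was followed over 23 h and imaged. Controls received 0.05% DMSO.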

MDA-MB-231 [14] = assay: Cytotoxicity against human MDA-MB-231 cells harboring active STAT3 assessed as decrease in cell viability up to 5 uM after 72 hrs by trypan blue exclusion based phase-contrast microscopy; assay type: functional
[15] = target: Signal transducer and activator of transcription 3 (Homo sapiens) (UniProt P40763); assay: Inhibition of STAT3 in human MDA-MB-231 cells assessed as reduction in p-STAT3(Y705) level at 5 uM after 1 to 24 hrs by immunoblot analysis; assay type: cell-based
[16] = target: Signal transducer and activator of transcription 3 (Homo sapiens) (UniProt P40763); assay: Inhibition of STAT3 in human MDA-MB-468 cells assessed as reduction in p-STAT3(Y705) level at 5 uM after 1 to 24 hrs by immunoblot analysis; assay type: cell-based
[17] = target: Signal transducer and activator of transcription 3 (Homo sapiens) (UniProt P40763); assay: Inhibition of STAT3 DNA binding activity in human MDA-MB-231 nuclear extract at 10 uM after 24 hrs by electrophoretic mobility shift assay
How it was run: (§4)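 MDA-MB-231 breast cancer cells were exposed to 10 μM compound for 1, 3 or 24 h. Nuclear extracts of equal total protein were then assayed for STAT3 DNA-binding by EMSA.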

[18] = target: Signal transducer and activator of transcription 3 (Homo sapiens) (UniProt P40763); assay: Inhibition of STAT3 DNA binding activity in human MDA-MB-231 nuclear extract at 10 uM after 3 hrs by electrophoretic mobility shift assay; how it was run: as §4
[19] = target: Signal transducer and activator of transcription 3 (Homo sapiens) (UniProt P40763); assay: Inhibition of STAT3 DNA binding activity in human MDA-MB-231 nuclear extract at 10 uM after 1 hr by electrophoretic mobility shift assay; how it was run: as §4
[20] = target: Signal transducer and activator of transcription 3 (Homo sapiens) (UniProt P40763); assay: Inhibition of STAT3 in human UACC-903 cells assessed as reduction in p-STAT3(Y705) level at 10 to 20 uM after 1 to 3 hrs by immunoblot analysis; assay type: cell-based
Homo sapiens [21] = species: Homo sapiens; assay: Cytotoxicity against human C8161 cells harboring active STAT3 assessed as decrease in cell viability up to 20 uM after 48 hrs by MTT assay; assay type: functional, cell-based
[22] = target: Signal transducer and activator of transcription 3 (Homo sapiens) (UniProt P40763); assay: Inhibition of STAT3 in human 1205 Lu cells assessed as reduction in p-STAT3(Y705) level at 10 to 20 uM after 1 to 3 hrs by immunoblot analysis; assay type: cell-based
[23] = target: Signal transducer and activator of transcription 3 (Homo sapiens) (UniProt P40763); assay: Inhibition of STAT3 in human C8161 cells assessed as reduction in p-STAT3(Y705) level at 10 to 20 uM after 1 to 3 hrs by immunoblot analysis; assay type: cell-based
[24] = target: Signal transducer and activator of transcription 3 (Homo sapiens) (UniProt P40763); assay: Inhibition of STAT3 DNA binding activity in human MDA-MB-468 nuclear extract at 5 uM after 3 to 24 hrs by electrophoretic mobility shift assay; how it was run: as §3
Homo sapiens [25] = species: Homo sapiens; assay: Cytotoxicity against human C81-61 cells harboring active STAT3 assessed as decrease in cell viability up to 20 uM after 48 hrs by MTT assay; assay type: functional, cell-based
Homo sapiens [26] = species: Homo sapiens; assay: Cytotoxicity against human 1205 Lu cells harboring active STAT3 assessed as decrease in cell viability up to 20 uM after 48 hrs by MTT assay; assay type: functional, cell-based
[27] = target: Signal transducer and activator of transcription 3 (Mus musculus) (UniProt P42227); assay: (§5) Inhibition of STAT3 DNA binding activity in mouse NIH/3T3 nuclear extract preincubated for 30 mins followed by [32P]hSIE addition measured after 30 mins by electrophoretic mobility shift assay
Signal transducer and activator of transcription 3 (Mus musculus), sequence (P42227 whole entry): as the sequence (P40763 whole entry) above, with E760D counted along it
How it was run: (§6)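 STAT3 DNA-binding was measured by EMSA using nuclear extracts of equal total protein from v-Src-transformed fibroblasts containing activated STAT3. Extracts were preincubated for 30 min with 0–100 μM compound, then incubated with radiolabeled hSIE probe.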

[28] = Cytotoxicity against human AR7119 cells assessed as decrease in cell viability up to 20 uM after 48 hrs by MTT assay; assay type: cell-based
[29] = target: Signal transducer and activator of transcription 3 (Mus musculus, UniProt P42227); assay: as §5; how it was run: as §6
Signal transducer and activator of transcription 3, sequence (P42227 whole entry): as the sequence (P40763 whole entry) above, with E760D counted along it

CN(CC(=O)N(Cc1ccc(C2CCCCC2)cc1)c1ccc(C(=O)O)cc1)S(=O)(=O)c1c(F)c(F)c(F)c(F)c1F
half-life [1]: ≥ 17 min
solubility [2]: 14 µg/mL (≈ 22.9 µM)
solubility [3]: 7.6 µg/mL (≈ 12.4 µM)
half-life [4]: ≥ 17 min

O=C([O-])c1ccc(N(Cc2ccc(C3CCOCC3)cc2)C(=O)[C@H]2CCCN2S(=O)(=O)c2c(F)c(F)c(F)c(F)c2F)cc1O.[Na+]
Papp A→B [5]: 0.2 ×10⁻⁶ cm/s
solubility [2]: 117 µg/mL
solubility [3]: 123 µg/mL

C[C@H](C(=O)N(Cc1ccc(C2CCCCC2)cc1)c1ccc(C(=O)O)cc1Cl)N(C)S(=O)(=O)c1c(F)c(F)c(F)c(F)c1F
Activity (MDA-MB-231 [6]): Active
Activity (MDA-MB-468): Active
Activity (MDA-MB-231 [7]): Active
inhibition [8]: inactive
inhibition [9]: inactive
inhibition [10]: Active
inhibition [11]: Active
inhibition [12]: inactive
Activity (MCF7): inactive
Activity (MDA-MB-231 [13]): Active

C[C@H](C(=O)N(Cc1ccc(C2CCCCC2)cc1)c1ccc(C(=O)O)cc1F)N(C)S(=O)(=O)c1c(F)c(F)c(F)c(F)c1F
Activity (MDA-MB-468): Active
Activity (MDA-MB-231 [7]): Active
Activity (MDA-MB-231 [14]): Active
p-STAT3(Y705) reduction (qualitative call) [15]: Active
inhibition [16]: Active
Activity (MCF7): inactive

C[C@@H](C(=O)N(Cc1ccc(C2CCCCC2)cc1)c1ccc(C(=O)O)c(O)c1)N(C)S(=O)(=O)c1c(F)c(F)c(F)c(F)c1F
inhibition [17]: Active
inhibition [18]: Active
inhibition [19]: inactive

C[C@H](C(=O)N(Cc1ccc(C2CCCCC2)cc1)c1ccc(C(=O)O)c(O)c1)N(C)S(=O)(=O)c1c(F)c(F)c(F)c(F)c1F [listing 1 of 2 here]
inhibition [17]: inactive
inhibition [18]: Active
inhibition [20]: Active
Activity (Homo sapiens [21]): Active
inhibition [22]: Active
inhibition [23]: Active
p-STAT3(Y705) reduction (qualitative call) [15]: Active
inhibition [19]: inactive
inhibition [24]: Active
inhibition [16]: Active
Activity (Homo sapiens [25]): Active
Activity (Homo sapiens [26]): Active
inhibition [27]: Active

C[C@H](C(=O)N(Cc1ccc(C2CCCCC2)cc1)c1ccc(C(=O)O)c(O)c1)N(C)S(=O)(=O)c1c(F)c(F)c(F)c(F)c1F [listing 2 of 2 here]
Activity [28]: Non-Toxic

Cc1cc(C(=O)O)ccc1N(Cc1ccc(C2CCCCC2)cc1)C(=O)CN(C)S(=O)(=O)c1c(F)c(F)c(F)c(F)c1F
Activity (MDA-MB-231 [6]): Active
Activity (MDA-MB-468): Active
Activity (MDA-MB-231 [7]): Active
inhibition [10]: Active
Activity (MCF7): inactive
Activity (MDA-MB-231 [13]): Active
inhibition [27]: inactive

O=C(O)c1ccc(N(Cc2ccc(C3CCCCC3)cc2)C(=O)[C@@H]2CCCN2S(=O)(=O)c2c(F)c(F)c(F)c(F)c2F)c(F)c1
half-life [1]: 26 min
Papp A→B [5]: 0.1 ×10⁻⁶ cm/s
half-life [4]: 54 min

CN(CC(=O)N(Cc1ccc(C2CCCCC2)cc1)c1ccc(C(=O)NO)cc1)S(=O)(=O)c1c(F)c(F)c(F)c(F)c1F
half-life [1]: ≥ 17 min
solubility [2]: 74 µg/mL (≈ 118 µM)
solubility [3]: 0.3 µg/mL (≈ 0.48 µM)
half-life [4]: ≥ 17 min

CN(CC(=O)N(Cc1ccc(C2CCCCC2)cc1)c1ccc(C(=O)O)cc1Cl)S(=O)(=O)c1c(F)c(F)c(F)c(F)c1F
Activity (MDA-MB-231 [6]): Active
Activity (MDA-MB-468): Active
Activity (MDA-MB-231 [7]): Active
inhibition [10]: Active
Activity (MCF7): inactive
Activity (MDA-MB-231 [13]): Active
IC50 [29]: 8.6 to 14.4 µM
